Bioassay records from PubChem.
Hits are enriched below; roughly 2.9% of the tested compounds scored in any of these assays.
TRPC6 act = activators of mouse TRPC6 channel. Q61143. B-score at 10 µM. AID 2550. HEK293-TRPC6 membrane potential dye fluorescence; hits give high values. hit rate 0.13% among 310,000;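 active means B-score of the integrated fluorescence ratio above library mean plus 3 SD, and starting fluorescence ratio within library mean plus 5 SD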;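 further: higher score means more depolarization so channel activation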
TRPC4 inh = inhibitors of mouse TRPC4 channel | hit rate 0.39% among 300,000 | Q9QUQ5 | HEK293 TRPC4beta/mu-opioid, DAMGO-evoked Fluo4 calcium flux; hits give low values | AID 2247 | B-score at 10 µM;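 active means B-score over 3 SD under the library average, no early fluorescence shift, positive overall ratio signal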
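Material: HEK293 cells with stable TRPC4beta plus mu-opioid receptor expression; probe or stimulus: DAMGO in two steps, submaximal then maximal; technique: Fluo4 calcium fluorescence by kinetic imaging, 5 s 1 Hz baseline; measure: integrated fluorescence ratio relative to baseline, converted to per-well B score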
Kir21 inh = Kir2.1 (mouse) channel inhibition; P35561; HEK293-Kir2.1, FluxOR thallium flux fluorescence; hits give low values; B-score at 10 µM; hit rate 0.85% among 310,000; AID 1672;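 active means fluorescence ratio B-score at or below minus 3 SD of library scores, with starting-brightness B-score within 2 SD, cut at about -4.2 in these data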;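 further: channel flux triggered by added potassium and thallium sulfate stimulus; B-score of peak minus minimum fluorescence over baseline after thallium stimulus; more negative B-score means stronger Kir2.1 block with less thallium influx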
TRPC4 potent = TRPC4 (mouse) allosteric potentiation. hit rate 0.42% among 310,000. HEK293 TRPC4beta/mu-opioid, DAMGO EC20, Fluo-4 Ca2+ flux; hits give high values. B-score at 10 µM. Q9QUQ5;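 active means B-score of calcium response area above 5 SD of library B-scores, with initial fluorescence ratio within 5 SD of library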;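 further: B-score of integrated fluorescence ratio over time as area under calcium response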
TRPC6 inhibitor = inhibitors of mouse TRPC6 channel. Q61143. hit rate 1.1% among 310,000. HEK293-TRPC6, membrane potential dye, ACh-evoked depolarization; hits give low values. B-score at 10 µM. AID 2553;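 active means B-score under library mean minus 3 SD, initial fluorescence not abnormally high, positive integrated signal ratio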;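 further: B-score derived from integrated fluorescence ratio over the kinetic read; more negative B-score means stronger inhibition of depolarization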
TRPC4 act = activators of mouse TRPC4 channel; Q9QUQ5; B-score at 10 µM; HEK293 TRPC4beta/mu-opioid, Fluo4 calcium fluorescence; hits give high values; AID 2237; hit rate 0.49% among 310,000;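 active means B-score above 5 SD of library B-scores, and initial fluorescence ratio not above library mean plus 5 SD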;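 further: positive B-score marks a calcium rise read as TRPC4 activation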
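Test system: HEK293 cells stably co-expressing mouse TRPC4beta and mu-opioid receptor | Schedule: Fluo4 dye loading 45 min at room temperature, 110 s recording | Measured by: Kinetic Fluo4 calcium fluorescence, 5 s baseline at 1 Hz | Evaluation: B score of integrated ratio | Controls: Buffer (low) and maximal DAMGO (high)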
Active calls of the source: *; i = inactive.

SMILES	TRPC6 act	TRPC4 inh	Kir21 inh	TRPC4 potent	TRPC6 inhibitor	TRPC4 act
CC(Oc1ccccc1)c1ccnn1S(=O)(=O)c1ccccc1 (configuration not stated)	i	i	-8.57*	i	i	i
CCC(C)NC(=O)C1CCCCN1S(=O)(=O)c1ccc(F)cc1 (configuration not stated)	i	i	0.29	i	i	i
CC(C)NC(=O)CSc1nc(Cc2cccs2)nc2ccccc12	i	i	-4.62*	i	i	i
CCOc1ccccc1CN1CCN(Cc2cccc3nonc23)CC1CCO (configuration not stated)	i	-6*	0.18	i	i	i
O=C(COC(=O)c1c(F)cccc1Cl)NC1CCCC1	i	i	-0.2	i	i	i
CC(C)(C)c1cc(NCCCn2ccnc2)n2ncc(-c3ccc(Cl)cc3)c2n1	i	i	0.59	i	i	i
CCOC(=O)c1c[nH]c2c(C)cc(C)cc2c1=O	i	i	0.74	i	i	i
CC(=O)N1CCN(C(=O)COC(=O)CNC(=O)c2ccccc2C)CC1	i	i	-0.03	i	i	i
Cc1c(N2C(=O)/C(=C/C3CC=CCC3)SC2=S)c(=O)n(-c2ccccc2)n1C (configuration not stated)	i	i	0.12	i	i	i
Cc1ccc(Nc2cc(C)nc(NCc3ccccc3)n2)cc1	i	i	-5.48*	i	i	i
CCN(CC)S(=O)(=O)c1ccc(Nc2ccc(-c3ccc4c(c3)OCCO4)nn2)cc1	i	i	-0.57	i	i	i
CCCCN1C2=NC(c3ccccc3)CN2c2ccccc21 (configuration not stated)	i	-6*	-3.43	i	i	i
Cc1cccc(NC(=O)CSc2nc3c(oc4ccccc43)c(=O)n2-c2ccccc2)c1	i	i	0.38	i	i	i
CCc1ccc(NC(=S)NC2CC3CCCC(C2)N3Cc2ccccc2)cc1 (configuration not stated)	i	i	-0.53	i	i	51*
Cc1c(C#N)c(N)c(C(=O)c2ccccc2)n1Cc1ccccc1	i	i	-5.18*	i	i	i
Cc1ccc(C)c(OCC(O)CN2CCc3ccccc3C2)c1C (configuration not stated)	i	i	-5.68*	i	i	i
CCOc1ccccc1NC(=O)Cc1coc2cc(C)ccc12	i	i	-5.01*	i	i	i
O=[N+]([O-])c1ccccc1NC1CCN(Cc2ccccc2)CC1	i	i	-7.04*	i	i	i
COc1ccccc1C(=O)NCCC(=O)N1CC=C(c2ccccc2)CC1	i	i	-4.46*	i	i	i
COc1ccc(SC[C@H](CC(C)C)N2CCN(C)CCC2=O)cc1	i	i	-0.7	i	i	i
NS(=O)(=O)c1ccc(CCNC(=O)COC(=O)CC(c2ccccc2)c2ccccc2)cc1	i	i	-5.11*	i	i	i
O=C(c1ccco1)N1CCN(C(=O)c2ccccc2OC(=O)C23CC4CC(CC(C4)C2)C3)CC1	i	i	0.22	i	i	i
NCCc1c(-c2ccccc2)n(-c2ccccc2)c2ccccc12	i	i	-15.1*	i	i	i
CCCCC(CC)CNS(=O)(=O)c1ccc2c(c1)CCN2C(=O)CCC(=O)O (configuration not stated)	i	i	-8.02*	i	i	i
COc1ccc(CN(C)C(=O)c2sccc2-c2ccccc2)c(OC)c1	i	i	-2.11	i	i	i
NC(=O)COc1c(-c2ccc(Br)o2)oc2ccccc2c1=O	i	i	-0.48	i	i	i
